Tb MetRS inh – T. brucei MetRS inhibitors, primary screen, biochemical, luminescence; methionyl-tRNA synthetase (Trypanosoma brucei brucei); inhibition, % at 11.9 µM; 0.4% of 360,000 active; purified T. brucei MetRS, ATP depletion, Kinase-Glo luminescence; AID 624268, 2012;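 active means inhibition above a per-plate cutoff of the control wells' mean inhibition plus 3 SD, cut at about 5.5% in these data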;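 further: 0% = DMSO wells median and 100% = median of wells with control inhibitor compound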
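Test system – parasite MetRS enzyme · Reagent – substrates ATP, L-methionine and bulk Escherichia coli tRNA · Doses – 11.9 µM compound single dose, 0.9% DMSO · Times – 15 min enzyme-compound preincubation, 2 h reaction, 10 min detection, 25 °C · Signal – Kinase-Glo luminescence, ATP depletion format · Controls – DMSO-only wells as low control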
V-ATPase pH – regulators of yeast V-ATPase proton pumping, primary screen, pHLuorin cytosolic pH fluorescence. S. cerevisiae. response, % at 10 µM. 0.37% of 350,000 active. AID 504577, 2011; in the data active means response mostly above about 7.3%, no sharp cut-off; inactive means mostly below about 5.4%; further: actives read high
UPR XBP1 act – activators of adaptive XBP1 UPR arm, primary screen, cell-based, CHO-XBP1 luciferase reporter, luminescence, uHTS. IRE1-XBP1 UPR activation; percent of tunicamycin response, DMSO as zero. activation, % at 20 µM. 0.33% of 330,000 active;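 active means versus positive control, 20 µM dose yields 30% or more activation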;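 further: 100% = tunicamycin at 10 µg/mL and 0% = DMSO only wells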
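Assay system: IRE1-XBP1 luciferase reporter CHO line. Input: 1000 cells/well. Buffer or medium: F12 with 10% serum. Doses: 20 µM, 1% DMSO. Times: overnight seeding at 37 °C, 6 h compound treatment at 37 °C. Technique: Steady-Glo luciferase glow luminescence, 10 min after reagent addition.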
CHOP UPR activ – activators of apoptotic CHOP UPR arm, primary screen, cell-based, CHO-CHOP luciferase reporter, luminescence, uHTS; UPR activation; percent of tunicamycin response over DMSO baseline; 0.34% of 330,000 active; AID 449763, 2010; activation, % at 10 µM;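 active means at 10 µM dose, activation of 40% or more, normalized to positive control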;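 further: 100% = tunicamycin at 10 µg/mL and 0% = DMSO alone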
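Test system: CHO CHOP reporter cells. Input: 500 CHO-CHOP cells per well. Medium: F12 with 10% FBS. Technique: luciferase luminescence. Measure: percent activation relative to tunicamycin control. Dosing: 10 µM compound, 0.5% DMSO. Timing: 16-18 h cell attachment, then 6 h compound exposure, 37 °C.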
CHOP inh – inhibitors of CHOP promoter induction, primary screen, cell-based, unfolded protein response, luciferase reporter. CHO-K1 CHOP-promoter luciferase, tunicamycin-induced, 15-18 h. 3.8% of 220,000 active. inhibition, % at 10 µM;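 active means compounds that reduced the stress-induced luciferase reporter signal by more than about 70% of percent inhibition, limit read from the data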;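 further: 0% = tunicamycin plus vehicle and 100% = wells without tunicamycin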
Starred values were filed as active, the others as inactive; nt = not tested or not shown. Only a selection was taken, and hits are over-represented in it overall.

SMILES | Tb MetRS inh | V-ATPase pH | UPR XBP1 act | CHOP UPR activ | CHOP inh
CN(C)c1ccc(N/C=C/C(=O)c2ccccc2)cc1 | -1 | 3 | -5 | -8 | 81*
O=c1[nH]c(CN2CCc3ccccc32)nc2scc(-c3cccs3)c12 | 0 | 8 | -2 | 1 | 88*
O=C(C1CCC1)N1CCN(c2cccc(C(F)(F)F)c2)CC1 | 0 | 0 | 0 | 3 | nt
CCN(CC)S(=O)(=O)c1ccc(-c2nnc(SCC(=O)Nc3ccc4c(c3)OCO4)o2)cc1 | -2 | 0 | -3 | 0 | 42
CN1CCN(c2ccc(S(=O)(=O)N3CCCCC3)cc2NC(=O)/C=C/c2ccc(Cl)c([N+](=O)[O-])c2)CC1 | 0 | 0 | 3 | 16 | nt
Oc1c(C=Nc2cccc3cccnc23)sc2ccccc12 | nt | nt | 39* | 59* | -48
Cc1ccc(C(C)C)cc1NC(=O)Nc1ccc([N+](=O)[O-])cc1 | 1 | -5 | 3 | 6 | 106*
C[C@@H]1CN([C@@H](C)CO)C(=O)CCCn2nncc2CO[C@H]1CN(C)Cc1ccc2cccnc2c1 | -2 | -3 | nt | nt | nt
CCOc1ccc(-n2c(N)c(-c3nc4ccccc4[nH]3)sc2=S)cc1 | 1 | 0 | -1 | 0 | 81*
Cc1n[nH]c(C)c1S(=O)(=O)N(C)Cc1ccco1 | 1 | -3 | 0 | -1 | nt
COc1ccc(N/N=C/c2c(C(=O)O)ccc3ccccc23)cc1 | 0 | 2 | 1 | -1 | 96*
Cc1ccccc1S(=O)(=O)N(C)C[C@@H]1OCc2cnnn2CCCC(=O)N([C@@H](C)CO)C[C@H]1C | 0 | 2 | nt | nt | nt
O=C(COC(=O)/C=C/c1ccc(F)cc1)Nc1ccccc1-c1ccccc1 | 0 | -2 | -2 | -1 | 22
COc1ccc(CNC(=O)COc2ccc(F)cc2)cc1 | 0 | -3 | -1 | -1 | 8
C(=NN=Cc1c[nH]c2ccccc12)c1c[nH]c2ccccc12 | 0 | -3 | nt | nt | nt
COc1ccc(/C=C\C(=O)c2c(O)ccc3c(C)cc(=O)oc23)cc1OC | 1 | 2 | 6 | 17 | 73*
Cc1cc(C)c(C(=O)c2ccc(C(=O)NC(C)(C)C)cc2)c(C)c1 | 0 | 1 | -3 | 2 | 64
CCOC(=O)CSc1nc2nc(C)cc(C)n2n1 | 2 | 4 | -1 | -1 | 83*
O=C(NC(c1ccc2c(c1)OCO2)c1ccccn1)C1CCN(CCOc2ccccc2)CC1 (stereo not drawn) | 0 | nt | nt | nt | nt
Cc1cc(C)c2nc(SCC(=O)NCCC3=CCCCC3)cc(C)c2c1 | -1 | 0 | 0 | 1 | 92*
CCc1cc2ccc(OC)cc2nc1SCC(=O)NNC(C)=O | -1 | 1 | 1 | -1 | 5
CCOC(=O)C1(Cc2ccccc2)CCN(Cc2cc(OC)c3c(c2)OCO3)CC1 | 0 | 0 | -1 | -3 | 40
CC1CCc2cc(F)ccc2N1C(=O)CCl (stereo not drawn) | 0 | -2 | nt | nt | 92*
CCc1ccc(C2=NN(CCC(=O)NC(C)c3ccc4c(c3)OCCO4)C(=O)CC2)cc1 (stereo not drawn) | -1 | 1 | 1 | -1 | 41
O=S(=O)(NC1CCN(Cc2ccccc2)CC1)c1cccc(S(=O)(=O)N2CCOCC2)c1 | 0 | 15* | -1 | 0 | 65
SMILES | Tb MetRS inh | V-ATPase pH | UPR XBP1 act | CHOP UPR activ | CHOP inh
CCOC(=O)c1cnc2c(-c3ccccc3)c(C)nn2c1N | -1 | 2 | 2 | 3 | 32
CCN(c1ccccc1)c1nc(=O)c2cccnc2s1 | 0 | 1 | 1 | 1 | -4
COc1ccc(Nc2nc(NC(C)(C)C)nc(N3CCCC3)n2)c(OC)c1 | -1 | 0 | 2 | -1 | 84*
COC(=O)[C@@]12C[C@@H](CC(=O)N3CCC(c4ccccc4)CC3)C(=O)N(Cc3cccc4ccccc34)C1=CCC(C)(C)C2 | -1 | nt | nt | nt | nt
CCc1cc(C(=O)c2ccc(OC)cc2)c(NC(=O)CCC(=O)O)s1 | 0 | 2 | -2 | -1 | -22
CC(NC(=O)COc1ccccc1-c1ccccc1)c1ccccc1 (stereo not drawn) | 0 | 2 | -1 | -2 | 77*
Cc1cccc(CCNCc2c(C(=O)O)c(C)n(-c3ccccc3)c2C)c1 | 0 | -4 | -5 | 0 | nt
Cc1ccc(C(=O)NCCn2c(N)c(C#N)c3nc4ccccc4nc32)cc1 | 1 | 4 | -1 | 1 | -14
CC(C)CC(N)c1csc(NC(=O)c2cc(C(C)(C)C)nn2Cc2ccccc2)n1 (stereo not drawn) | 0 | nt | nt | nt | nt
Brc1ccc(Nc2nc3ccccc3n3nnnc23)cc1 | nt | nt | 2 | 3 | -14
CCCn1c(NCc2ccco2)nc2c1c(=O)n(C)c(=O)n2C | -1 | -1 | -2 | 1 | 13
COC(=O)c1nc2n(n1)C(c1cc(OC)ccc1OC)C(C(=O)OC1CCCCC1)=C(C)N2 (stereo not drawn) | 0 | 2 | -1 | 2 | 80*
CCOc1ccc(NC(=O)CSc2nc(C3CC3)nc3ccccc23)cc1 | -2 | -2 | 1 | 0 | 96*
COc1ccc(N/C=C2\CCc3ccccc3C2=O)cc1 | -1 | 1 | -11 | -5 | 83*
O=C(N/N=C/c1ccccc1)C(=O)N/N=C/c1ccccc1 | -1 | 1 | -1 | 0 | nt
Cc1c(Nc2cc(Cl)c3nonc3c2[N+](=O)[O-])c(=O)n(-c2ccccc2)n1C | -1 | 4 | -9 | -10 | 108*
CCN(Cc1ccccc1)c1ccc(/C=N/N=C(N)N)cc1 | -1 | -1 | -2 | -2 | 77*
c1ccc(CC2CCN(C3=Nc4cccc5cccc3c45)CC2)cc1 | 0 | 1 | 1 | 5 | 88*
CCOC(=O)C1CCN(c2ncnc3c2cnn3-c2ccc(Cl)cc2)CC1 | -2 | 0 | -4 | 0 | 58
Oc1ccc(N=Nc2n[nH]c(-c3ccc(Cl)cc3)n2)cc1 | 2 | 3 | -4 | 5 | 75*
Cc1ccccc1-c1cc2nc(NCc3ccccc3F)n(C)c(=O)c2s1 | 0 | nt | nt | nt | nt
COc1ccc(-c2nn(-c3ccccc3)cc2C(=O)OCC(=O)c2ccc(C)c([N+](=O)[O-])c2)cc1 | 1 | 3 | 3 | 13 | 87*
CCOC(=O)Cc1cc(-c2ccc(OC)cc2)nc2ccc3ccccc3c12 | 0 | -2 | -2 | 1 | 23
CCCCCc1cc(=O)oc2c(C(CCN3CCCC(C)C3)c3ccc(N(C)C)cc3)c(OC)cc(OC)c12 (stereo not drawn) | 0 | -9 | 22 | 20 | 84*
C=CCCC(=O)Nc1nc(C)c(-c2csc(Nc3cc(OC)ccc3OC)n2)s1 | 0 | -2 | 2 | 0 | 75*

Compound activity from PubChem BioAssay.
